pIC50: −log10 of the molar value.
Key:
HT-29 = assay: Cytotoxicity against human HT-29 cells after 48 hrs by MTT assay; assay type: functional, cell-based; conditions: HT-29, 48 h
Summary of the method: (§1)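 Cells grown in DMEM with 10% FBS at 37 °C under humidified 5% CO2. HeLa seeded at 3,000/well and HT29 at 12,500/well, then allowed 24 h before exposure to varying compound concentrations for 48 h. Viability read by MTT; IC50 values derived from duplicate experiments.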

HeLa = assay: Cytotoxicity against human HeLa cells after 48 hrs by MTT assay; assay type: functional, cell-based; summary of the method: as §1

Row | SMILES | pIC50 (HT-29) | pIC50 (HeLa)
1 | CO[C@@H]1[C@@H](OC)[C@H](C)O[C@@H](O[C@@H]2C[C@H]3O[C@@](O)(C2)[C@@H](C)C(=O)O[C@@H](/C=C/C=C/Br)C[C@@H](C)/C=C\C[C@H](O)[C@@H]3C)[C@@H]1OC | 4.42 | 4.48
2 | CO[C@@H]1[C@@H](OC)[C@H](C)O[C@@H](O[C@@H]2C[C@H]3O[C@@](O)(C2)[C@H](C)C(=O)O[C@@H](/C=C/C=C/Br)C[C@@H](C)/C=C\C[C@H](O)[C@@H]3C)[C@@H]1OC [LYNGBYALOSIDE] | 4.43 | 4.46
3 | CO[C@@H]1[C@@H](OC)[C@H](C)O[C@@H](O[C@@H]2C[C@@H]3CC[C@@H](C)[C@H](O)C[C@@](C)(CC/C=C/C=C/Br)OC(=O)C[C@](O)(C2)O3)[C@@H]1OC | 4.89 | 5.03
4 | CO[C@@H]1[C@@H](OC)[C@H](C)O[C@@H](O[C@@H]2C[C@@H]3CC[C@@H](C)[C@H](O)C[C@@](C)(CC/C=C/C=C\Br)OC(=O)C[C@](O)(C2)O3)[C@@H]1OC | < 4.00 | 4.28
5 | CCCC(=O)N[C@@H](C(C)C)[C@@H](CC(=O)O[C@@H]1COC(=O)c2csc(n2)[C@@H]([C@@](C)(O)CC)OC(=O)[C@@H](C)[C@H](CCCC(C)(Cl)Cl)OC(=O)c2csc1n2)OC(C)=O [LYNGBYABELLIN J] | 7.27 | 7.39
6 | CC[C@H](C)[C@@H]1NC(=O)CNC(=O)c2csc(n2)[C@H](C(C)C)OC(=O)C(C)(C)[C@H](CCCC(C)(Cl)Cl)OC(=O)c2csc1n2 [27-DEOXYLYNGBYABELLIN A] | 7.92 | 8.14
7 | CC(C)[C@@H]1NC(=O)CNC(=O)[C@@H]2CSC(=N2)[C@H](C(C)(C)O)OC(=O)C(C)(C)[C@H](CCCC(C)(Cl)Cl)OC(=O)c2csc1n2 [LYNGBYABELLIN B] | 5.96 | 6.15
8 | CC[C@H](C)[C@@H]1NC(=O)CNC(=O)c2csc(n2)[C@H](C(C)(C)O)OC(=O)C(C)(C)[C@H](CCCC(C)(Cl)Cl)OC(=O)c2csc1n2 [LYNGBYABELLIN A] | 7.33 | 7.66

— ChEMBL document CHEMBL1221344, “Cytotoxic halogenated macrolides and modified peptides from the apratoxin-producing marine cyanobacterium Lyngbya bouillonii from Guam” (J Nat Prod, 2010)
